From ChEMBL document CHEMBL1133004, “3-Alkylamino-4H-pyrido[2,3-e]-1,2,4-thiadiazine 1,1-dioxides structurally related to diazoxide and pinacidil as potassium channel openers acting on vascular smooth muscle cells: design, synthesis, and pharmacological evaluation” (2000) come the findings set out here.

What all share (assay type): functional
The species entered for assay [1] is Rattus norvegicus. Nature of the assay: Concentration giving 50% relaxation of the 30 mM KCL-induced contraction of rat aorta rings. Particulars: read-out: ED50 (the source's name). The procedure, abridged:
(§1)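 Endothelium-denuded aortic rings (3-4 mm) from fed Wistar rats (250-300 g), held at 1 g tension in Krebs-bicarbonate at 37 °C under O2/CO2 (95/5), isometric recording. After 60 min equilibration, contracted with 30 or 80 mM KCl as specified. At plateau, drug was added cumulatively to maximal relaxation or 1 mM. Glibenclamide (1 or 10 µM) was present throughout where stated. ED50 was read graphically as 50% inhibition of the KCl plateau.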

The species entered for assay [2] is Rattus norvegicus. Nature of the assay: Insulin secretion from rat pancreatic islets (RIS) in the presence of 16.7 mM glucose at 50 uM. The method in brief:
(§2)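 Collagenase-isolated islets from fed Wistar rats (180-220 g), in groups of 10. Preincubated 30 min at 37 °C in bicarbonate salt medium with 2.8 mM glucose and 0.5% albumin under O2/CO2. Then incubated 90 min at 37 °C with 16.7 mM glucose plus drug. Insulin was measured by radioimmunoassay against a rat insulin standard and reported as % residual release.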

For assay [3], the species on record is Cavia porcellus. Nature of the assay: Inhibition of electrically stimulated contractions of guinea pig ileum segments. Particulars: read-out: ED50 (the source's name). The procedure, abridged: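 Ileum segments (4 cm, taken ≥10 cm from cecum) from adult guinea pigs (300-400 g), 1 g initial load, Krebs-bicarbonate at 37 °C, gassed 95% O2/5% CO2. Coaxial stimulation at 0.5-ms pulses, 0.1 Hz, 5-25 V, with isometric recording. Drug was added cumulatively to maximal effect and expressed as % of the 5-min pre-drug response. ED50 was assessed graphically.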

For assay [4], the species on record is Rattus norvegicus. Nature of the assay: Effect on Oxytocin-Induced contractions of rat uterus at 50 uM. The procedure, abridged: (§3)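 Uterine horns from fed Wistar rats (150-200 g) primed the day before with im diethylstilboestrol dipropionate (0.1 mL/100 g of 1 mg/mL oily solution). Horns were superfused with Tyrode at 37 °C under O2/CO2 (95/5). 20 mU oxytocin was injected at 10-min intervals until contractions (AUC) were constant, then repeated ≥3 times per drug concentration. Response is given as % of the drug-free oxytocin contraction.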

For assay [5], the species on record is Rattus norvegicus. Put plainly: Effect on Oxytocin-Induced contractions of rat uterus at 100 uM. The procedure, abridged:
as §3

The species named for assay [6] is Rattus norvegicus. Nature of the assay: Effect on Insulin secretion from rat pancreatic islets (RIS) in the presence of 16.7 mM glucose at 10 uM. The method in brief: as §2
The species named for assay [7] is Rattus norvegicus. Nature of the assay: Effect on Oxytocin-Induced contractions of rat uterus at 10 uM. The procedure, abridged:
as §3

The species entered for assay [8] is Rattus norvegicus. Put plainly: Effect on contractile activity of 80 mM potassium-Depolarized rat aorta. To be noted: read-out: ED50 (the source's name). The procedure, abridged: as §1
The species named for assay [9] is Rattus norvegicus. Nature of the assay: Effect on contractile activity of 30 mM potassium-Depolarized rat aorta incubated in the presence of 1 uM Glibenclamide. To be noted: read-out: ED50 (the source's name). The method in brief:
as §1

The species entered for assay [10] is Rattus norvegicus. Nature of the assay: Compound is evaluated for the effect on Oxytocin-Induced contractions of rat uterus at 100 uM. The method in brief:
as §3

For assay [11], the species on record is Rattus norvegicus. Nature of the assay: Effect on contractile activity of 30 mM potassium-Depolarized rat aorta incubated in the absence of Glibenclamide. Particulars: read-out: ED50 (the source's name). The method in brief: as §1
Assay [12] is filed under the species Rattus norvegicus. Nature of the assay: Compound is evaluated for the effect on Oxytocin-Induced contractions of rat uterus at 50 uM. The method in brief: as §3
The species named for assay [13] is Rattus norvegicus. Nature of the assay: Effect on contractile activity of 30 mM potassium-Depolarized rat aorta incubated in the presence of 10 uM Glibenclamide. Particulars: read-out: ED50 (the source's name). The method in brief:
as §1

Assay [14] is filed under the species Rattus norvegicus. Put plainly: Compound is evaluated for the effect on Oxytocin-Induced contractions of rat uterus at 10 uM. The method in brief: as §3
The species named for assay [15] is Rattus norvegicus. Put plainly: Effect on Oxytocin-Induced contractions of rat uterus at concentrations 50 uM. The method in brief:
as §3

The species entered for assay [16] is Rattus norvegicus. Nature of the assay: Effect on Oxytocin-Induced contractions of rat uterus at concentrations 10 uM. The procedure, abridged:
as §3

For assay [17], the species on record is Rattus norvegicus. Nature of the assay: Effect on Oxytocin-Induced contractions of rat uterus at concentrations 100 uM. The procedure, abridged: as §3

Molecules are shown by their SMILES.

Regarding `O=S1(=O)NC(NCC2CCCCC2)=Nc2ncc(Cl)cc21`, the EC50 in [1] was determined as 38.2 µM; in assay [3], 17.4 µM. In addition, the RIS in [2] is reported as 57.7%; in assay [6], 76.8%. The values for the Contraction in assay [4], in [5] and in assay [7] were 95.1%, 90.4% and 96.3%, respectively.
For the compound `C[C@H](NC1=NS(=O)(=O)c2cccnc2N1)c1ccccc1`, the EC50 in assay [1] was 9.9 µM; in assay [3], > 300 µM. For the same compound, the RIS in assay [2] was 73.3%.
For the compound `O=S1(=O)NC(NCc2ccccc2)=Nc2ncc(Cl)cc21`, the EC50 in assay [1] turned out to be 43.6 µM. Moreover, the RIS in assay [2] is given as 74.1%. Further, the Contraction in [4] is recorded as 98.9%; in assay [5], 71.9%; in [7], 108.2%.
For the compound `CCC(C)NC1=NS(=O)(=O)c2cccnc2N1` (stereo unspecified), the EC50 in [1] stood at 50.9 µM. In assay [2], the RIS turned out to be 85.9%.
Take `CC(C)C(C)NC1=NS(=O)(=O)c2cnccc2N1` (stereo unspecified): the EC50 is 154 µM in assay [1] and > 300 µM in assay [3]. Also, the RIS in assay [2] is on record as 7.1%; in assay [6], 26.8%.
In the case of `CC(NC1=NS(=O)(=O)c2cc(Cl)cnc2N1)C(C)(C)C` (stereo unspecified), the EC50 in assay [8] is 33 µM; in assay [9] it was 22.6 µM; in assay [1], 2.3 µM; in [3], > 300 µM; in assay [11], 1.6 µM; in [13], 33.9 µM. Also, the Contraction came to 51% in assay [10], 67.9% in [12] and 97.6% in assay [14]. Besides, in assay [2], the RIS is 41.5%.
With `CC(C)C(C)NC1=NS(=O)(=O)c2cccnc2N1` (stereo unspecified), the EC50 in assay [8] was > 300 µM; in assay [1], 27.1 µM; in [3], > 300 µM; in assay [11], 27.1 µM. Moreover, the RIS in [2] came to 87.9%.
With `CC(C)NC1=NS(=O)(=O)c2cccnc2N1`, the results for the EC50 in assay [1] and in assay [3] were 132 µM and > 300 µM, respectively. Moreover, the RIS in assay [2] is given as 78.7%.
The matching figures for `C[C@@H](NC1=NS(=O)(=O)c2cccnc2N1)c1ccccc1`: 65.2 µM, > 300 µM and 71.6%.
Regarding `C[C@@H](NC1=NS(=O)(=O)c2cccnc2N1)C1CCCCC1`, the EC50 in [1] is 29.2 µM; in assay [3], > 300 µM. Further, the RIS in assay [2] amounted to 79.9%.
In the case of `O=S1(=O)N=C(NCC2CCCCC2)Nc2ncccc21`, the EC50 in assay [1] is 45.7 µM; in [3], 145 µM. Moreover, the RIS in assay [2] came to 94.2%.
Turning to `CCC(C)NC1=NS(=O)(=O)c2cc(Cl)cnc2N1` (stereo unspecified), the EC50 in [1] is 20 µM. The RIS in assay [2] is recorded as 62.7%.
Take `CC(C)NC1=NS(=O)(=O)c2cc(Cl)cnc2N1`: the EC50 in assay [1] is 14.6 µM; in [3], > 300 µM. The RIS in assay [2] turned out to be 74.4%.
On to `C[C@H](NC1=NS(=O)(=O)c2cc(Cl)cnc2N1)C1CCCCC1`, for which the values for the EC50 in assay [1] and in assay [3] were 3.8 µM and 20.4 µM, respectively. Further, the RIS in assay [2] amounted to 11.8%; in [6], 71.9%. Further, the Contraction in assay [4] is 71.4%; in [5] it was 43.7%; in [7], 84.9%.
As for `C[C@H](NC1=NS(=O)(=O)c2cccnc2N1)C1CCCCC1`, the EC50 was 25.2 µM in assay [1] and > 300 µM in [3]. Moreover, the RIS in assay [2] was 76.2%.
As to `C[C@H](NC1=NS(=O)(=O)c2cc(Cl)cnc2N1)c1ccccc1`, the EC50 in assay [1] was found to be 21.2 µM. The RIS in assay [2] is listed as 45.9%. Further, the values for the Contraction in [4], in assay [5] and in [7] were 79.3%, 41.1% and 91%, respectively.
Regarding `CC(NC1=NS(=O)(=O)c2cccnc2N1)C(C)(C)C` (stereo unspecified), the EC50 in [8] was > 300 µM; in [9], 65.2 µM; in [1], 7.5 µM; in [3], > 300 µM; in assay [11] it was 10.1 µM; in assay [13], 107 µM. Further, in assay [2], the RIS was 98.9%. The Contraction worked out at 68% in [15], 93.8% in [16] and 57.5% in assay [17].
Turning to `C[C@@H](NC1=NS(=O)(=O)c2cc(Cl)cnc2N1)c1ccccc1`, in [1], the EC50 turned out to be 38.8 µM. Besides, in [2], the RIS amounted to 52.3%. Besides, the results for the Contraction in assay [4], in assay [5] and in [7] were 59.4%, 32.6% and 88.4%, respectively.
For the compound `CC(C)C(C)NC1=NS(=O)(=O)c2cc(Cl)cnc2N1` (stereo unspecified), the EC50 was 49.3 µM in assay [8]; 34.1 µM in [9]; 10.6 µM in [1]; > 300 µM in [3]; 8.2 µM in assay [11]; 45.1 µM in assay [13]. The RIS in [2] came out at 59.3%.
`O=S1(=O)N=C(NCc2ccccc2)Nc2ncccc21`: the EC50 in assay [1] is 21.9 µM; in assay [3], > 300 µM. Also, in assay [2], the RIS is 86.2%.
Take `C[C@@H](NC1=NS(=O)(=O)c2cc(Cl)cnc2N1)C1CCCCC1`: the EC50 in [8] was determined as 12.3 µM; in [9], 5 µM; in [1], 3.5 µM; in assay [3] it was 13.6 µM; in assay [11] it was 3.7 µM; in [13], 8.6 µM. Also, the figures for the RIS in assay [2] and in assay [6] were 6.7% and 71.3%, respectively. For the same compound, the Contraction is 50.9% in [4], 22.9% in assay [5] and 70.6% in assay [7].
For the compound `CC1=NS(=O)(=O)c2cc(Cl)cnc2N1`, the EC50 in assay [1] was > 300 µM. In addition, the RIS in assay [2] amounted to 87.4%.
As for `CC1=Nc2ccc(Cl)cc2S(=O)(=O)N1` [DIAZOXIDE], the EC50 in assay [8] is > 300 µM; in assay [9] it was 85.8 µM; in [1], 19.3 µM; in [3], > 300 µM; in assay [11], 19.5 µM; in assay [13], 163 µM. In addition, the Contraction is 67.7% in assay [10], 76.3% in assay [12] and 93.8% in assay [14]. Further, the RIS in [2] is 28.8%; in assay [6], 70%.
As to `CC(Cc1ccc(O)cc1)NCC(O)c1cc(O)cc(O)c1` (stereo unspecified) [FENOTEROL], the Contraction in [15] came to 36.3%; in assay [16], 38.4%; in assay [17], 35.5%.
For `CC(N/C(=N\C#N)Nc1ccncc1)C(C)(C)C` (stereo unspecified) [PINACIDIL ANHYDROUS], the EC50 in assay [8] worked out at 16 µM; in assay [9], 10.4 µM; in assay [1] it was 0.5 µM; in [3] it was 9.2 µM; in assay [11], 0.2 µM; in assay [13] it was 42.5 µM. In addition, the Contraction in [10] is given as 38.1%; in assay [12] it was 35.5%; in assay [14], 58.1%. Moreover, the values for the RIS in assay [2] and in assay [6] were 92.1% and 96%, respectively.
